Positions count from the first letter of the chain named.
How the values were obtained:
[1] = Minimum dose required for subcutaneous administration to improve scopolamine-induced impairment of passive avoidance task in mouse(anti-amnesic effect)
[2] = target: T1, Muscarinic acetylcholine receptor M1 (Rattus norvegicus, UniProt P08482); test: Displacement of [3H]pirenzepine from rat cortex membrane expressing muscarinic M1 receptor
T1 sequence (P08482 whole entry): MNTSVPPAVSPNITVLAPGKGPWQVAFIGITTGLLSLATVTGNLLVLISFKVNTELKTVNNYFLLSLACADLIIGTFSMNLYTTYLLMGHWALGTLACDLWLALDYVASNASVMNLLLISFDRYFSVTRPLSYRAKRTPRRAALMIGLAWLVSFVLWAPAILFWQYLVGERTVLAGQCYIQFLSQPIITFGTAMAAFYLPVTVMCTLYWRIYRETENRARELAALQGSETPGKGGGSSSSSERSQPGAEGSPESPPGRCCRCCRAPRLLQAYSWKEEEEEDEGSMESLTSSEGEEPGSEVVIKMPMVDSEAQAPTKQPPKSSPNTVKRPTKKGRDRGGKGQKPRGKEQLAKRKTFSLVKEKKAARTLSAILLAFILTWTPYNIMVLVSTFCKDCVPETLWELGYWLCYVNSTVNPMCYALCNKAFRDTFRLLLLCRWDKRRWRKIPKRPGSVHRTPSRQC
Outline: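 M1 binding: male Wistar rat cerebral cortex membranes were resuspended in 8.3 mM Tris-HCl with 1.25 mM MnCl2, pH 7.4. Membranes (250 μg protein) were incubated with about 1.0 nM [3H]pirenzepine for 60 min at 25 °C. Atropine 10 μM defined nonspecific binding. Bound radioactivity was collected by filtration and counted by scintillation. IC50 came from logit-log analysis, converted by Cheng-Prusoff to Ki; single experiment in triplicate.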

[3] = target: T2, Muscarinic acetylcholine receptor M1 (Rattus norvegicus) (UniProt P08482); test: Compound was tested for percent inhibition against displacement of [3H]pirenzepine from rat cortex membrane expressing muscarinic M1 receptor at 10^-6 M
T2 sequence (whole entry): T1 sequence (P08482 whole entry)

[4] = tested on: Muscarinic acetylcholine receptors M1 & M2 (Rattus norvegicus); test: The ratio of Ki for M2 receptor to the Ki for M1 receptor was determined
Mus musculus [5] = test: Dose required to reduce the rectal temperature (hypothermia) by 2 degree Celsius was determined in vivo in mice; assay type: functional
Outline: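 Rectal temperature of male ICR mice was taken with a thermoprobe before and 30 min after sc dosing. Dosing started at 30 mg/kg and fell by thirds until a drop over 2 °C no longer occurred, giving ED Δ2°C. Each dose group had 3-6 mice.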

Rattus norvegicus [6] = test: Increase in blood pressure of pithed rats after intravenous administration at 3 mg/kg; assay type: functional
Outline: (§1)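 Male Wistar rats (ca. 200–300 g) were ether-anesthetized, tracheally catheterized, pithed with a steel rod and ventilated with room air. Drugs were given iv via the left femoral vein. Arterial pressure was recorded from the left common carotid artery, with body temperature held at 37 °C.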

Mus musculus [7] = test: Dose producing more than 30 mg of saliva as a total amount was determined in vivo in mice; assay type: functional
Outline: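 Male ICR mice were dosed sc, and saliva was collected at 15 and 45 min after dosing. ED30mg is the dose giving more than 30 mg total saliva. Dosing started at 30 mg/kg and fell stepwise by thirds. Each dose group had 3-6 mice.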

[8] = target: T3, Muscarinic acetylcholine receptor M2 (Rattus norvegicus, UniProt P10980); test: Tested against muscarinic M2 receptor by displacement of [3H]quinuclidinyl benzilate from rat cerebellum membrane; assay type: tissue-based
T3 sequence (P10980 whole entry): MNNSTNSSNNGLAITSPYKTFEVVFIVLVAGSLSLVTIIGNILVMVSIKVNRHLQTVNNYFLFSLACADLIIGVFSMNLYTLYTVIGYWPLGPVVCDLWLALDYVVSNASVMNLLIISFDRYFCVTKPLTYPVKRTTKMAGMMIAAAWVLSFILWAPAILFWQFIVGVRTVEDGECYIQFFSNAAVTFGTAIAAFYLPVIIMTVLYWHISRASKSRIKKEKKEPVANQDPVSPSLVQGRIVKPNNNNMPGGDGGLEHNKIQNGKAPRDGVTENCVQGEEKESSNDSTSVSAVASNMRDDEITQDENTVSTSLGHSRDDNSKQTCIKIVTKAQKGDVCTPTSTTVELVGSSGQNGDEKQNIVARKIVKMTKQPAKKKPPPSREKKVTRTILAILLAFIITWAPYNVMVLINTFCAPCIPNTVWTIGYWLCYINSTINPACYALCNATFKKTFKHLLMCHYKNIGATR
Outline: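 M2 binding: male Wistar rat cerebellum membranes (150 μg protein) were incubated with 0.06 nM [3H]QNB in 50 mM Na+/K+ phosphate, pH 7.4, for 60 min at 25 °C. Atropine 10 μM defined nonspecific binding. Bound radioactivity was collected by filtration and counted by scintillation. Ki came from logit-log IC50 with Cheng-Prusoff correction; single experiment in triplicate, with 95% confidence intervals.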

[9] = target: T4, Muscarinic acetylcholine receptor M2 (Mus musculus) (UniProt Q9ERZ4); test: In vivo muscarinic effect of […] hypothermia against central M2 receptor in mice at dose under 30 mg/kg sc (2 degree Celsius); assay type: functional, organism-based; set-up: dose 30 mg/kg
T4 sequence (whole entry): T3 sequence (P10980 whole entry) with V270G, R316K, K321R, A331T, V336A
Outline: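 Male ICR mice given test compound subcutaneously. Rectal temperature taken by thermoprobe before dosing and 30 min after. ED for a 2 °C fall was found by starting at 30 mg/kg and lowering each dose to one-third of the previous until no drop over 2 °C was seen. 3-6 mice per dose group.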

Mus musculus [10] = test: Dose sc producing more than 30 mg of saliva as a total amount was determined in vivo in mice; assay type: functional
Outline: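 Male ICR mice given test compound subcutaneously. Saliva collected at 15 and 45 min after dosing. ED30mg is the dose giving more than 30 mg total saliva. Start at 30 mg/kg, then lower each dose to one-third of the previous until the criterion fails. 3-6 mice per dose group.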

[11] = target: T3, Muscarinic acetylcholine receptor M2; test: Compound tested in vitro for displacement of [3H]quinuclidinyl benzilate from rat cerebellum membrane expressing muscarinic M2 receptor; assay type: tissue-based
Outline: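 Male Wistar rat cerebellum homogenised in 0.32 M sucrose, spun at 900g then 11500g (4 °C), pellet washed in 5 mM Tris-HCl pH 7.4, stored -80 °C. Incubation in 50 mM Na+/K+ phosphate pH 7.4 with 0.06 nM [3H]QNB and 150 μg protein, 60 min at 25 °C. Nonspecific binding with 10 μM atropine. Filtration, scintillation counting. Triplicate, single experiment. Logit-log IC50 converted to Ki by Cheng-Prusoff.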

Rattus norvegicus [12] = test: Increase in blood pressure of pithed rats after intravenous administration at 0.1 mg/kg; assay type: functional
Outline: as §1

MED [1] | Ki [2] | inhibition [3] | Compound | also measured
0.3 mg/kg | 12 µM |  | CN1CCC2(CC1)OC(=O)N(c1cccc(Cl)c1)C2=O | 
> 30 mg/kg | > 10 µM | 10% | CN1CCC2(CC1)OC(=O)N(CCN1CCOCC1)C2=O | 
0.3 mg/kg | 5 µM |  | CCN1C(=O)OC2(CCN(C)CC2)C1=O.Cl | M2/M1 Index [4]: 1.5; ED delta (Mus musculus [5]): >30 mg/kg; BP (Rattus norvegicus [6]): 24 mmHg; ED30 (Mus musculus [7]): 30 mg/kg; Ki [8]: 7.8 µM
30 mg/kg | > 10 µM | 0% | CCN1C(=O)OC2(CCN(CCCC(=O)OC)CC2)C1=O | 
> 30 mg/kg | 6.4 µM |  | COC(=O)CCCN1C(=O)OC2(CCN(C)CC2)C1=O | 
0.3 mg/kg | 7.8 µM |  | CCN1C(=O)OC2(CCNCC2)C1=O.Cl | ED delta (Mus musculus [5]): >30 mg/kg; ED30 (Mus musculus [7]): > 30 mg/kg
> 30 mg/kg | 16 µM |  | CN1CCC2(CC1)OC(=O)N(C)C2=O | 
 | 1.5 µM |  | CN1CCC2(CC1)OC(=O)N(C(C)(C)C)C2=O | 
> 30 mg/kg | > 10 µM | 0% | CN1CCC2(CC1)OC(=O)NC2=O | 
 | > 10 µM | 2% | CCN1C(=O)OC2(CCN(Cc3ccccc3)CC2)C1=O | 
> 30 mg/kg | > 10 µM | 0% | CCN1C(=O)OC2(CCN(CC#CCOC(=O)Nc3cccc(Cl)c3)CC2)C1=O | 
0.1 mg/kg | 0.46 µM |  | Br.CCN1C(=O)CC2(CCN(C)CC2)C1=O | M2/M1 Index [4]: 2.1; ED delta (Mus musculus [5]): 1 mg/kg; BP (Rattus norvegicus [12]): 12 mmHg; ED30 (Mus musculus [10]): 0.5 mg/kg; Ki [11]: 0.97 µM

The next lines start with the compound.

Compound | MED [1] | Ki [2] | inhibition [3] | also measured
C=CCN1C(=O)OC2(CCN(C)CC2)C1=O | > 30 mg/kg | 5.1 µM |  | 
CCN1C(=O)OC2(CCCN(C)C2)C1=O (configuration not stated) | > 30 mg/kg | > 10 µM |  | 
CN1CCC2(CC1)OC(=S)N(c1ccccc1)C2=O |  | 4 µM |  | 
CN1CCC2(CC1)OC(=O)N(CC(N)=O)C2=O | > 30 mg/kg | > 10 µM | 36% | 
COC(=O)CN1C(=O)OC2(CCN(C)CC2)C1=O |  | > 10 µM | 40% | 
CCN1C(=O)C2(CCN(C)CC2)OC1=S |  | 0.89 µM |  | ED delta [9]: 30 mg/kg; ED30 (Mus musculus [10]): 30 mg/kg; Ki [11]: 4.3 µM
CN1CCC2(CC1)OC(=S)NC2=O | 30 mg/kg | > 10 µM | 0% | 
CCN1C(=O)OC2(CCN(C)C2)C1=O (configuration not stated) | > 30 mg/kg | > 10 µM |  | 
CN1CCC2(CC1)OC(=S)N(C(C)(C)C)C2=O.Cl |  | 0.21 µM |  | ED delta [9]: 30 mg/kg; ED30 (Mus musculus [10]): > 30 mg/kg; Ki [11]: 2.1 µM

Source: ChEMBL document CHEMBL1126758, “Synthesis and structure-activity studies of a series of spirooxazolidine-2,4-diones: 4-oxa analogues of the muscarinic agonist 2-ethyl-8-methyl-2,8-diazaspiro[4.5]decane-1,3-dione” (J Med Chem, 1993)
